Measurements from ChEMBL document CHEMBL3872217, “Structure-guided discovery of thiazolidine-2,4-dione derivatives as a novel class of Leishmania major pteridine reductase 1 inhibitors” (Eur J Med Chem, 2016).
Calls of active or inactive are those of the source. No cut-off for these calls is given here.

Assays:
Pteridine reductase 1 = molecular target: T1, Pteridine reductase 1 (Leishmania major, UniProt Q01782); experiment: Inhibition of Leishmania major recombinant N-terminal hexa-His tagged PTR1 catalytic activity expressed in Escherichia coli BL21(DE3) using biopterin as substrate measured for 60 sec in presence of NADPH by UV-visible spectrophotometric method relative to control
T1 sequence (Q01782 whole entry): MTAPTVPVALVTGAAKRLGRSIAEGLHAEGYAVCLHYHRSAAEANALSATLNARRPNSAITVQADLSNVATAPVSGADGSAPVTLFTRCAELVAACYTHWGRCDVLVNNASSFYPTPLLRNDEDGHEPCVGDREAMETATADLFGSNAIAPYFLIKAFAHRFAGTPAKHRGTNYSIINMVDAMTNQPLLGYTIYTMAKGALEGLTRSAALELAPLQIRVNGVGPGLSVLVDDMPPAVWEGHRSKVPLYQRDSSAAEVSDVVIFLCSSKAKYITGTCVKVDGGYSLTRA
Outline: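 Spectrophotometric assay at 30 °C with purified recombinant LmPTR1 at 0.2 μM in 20 mM sodium citrate pH 4.7, with NADPH and biopterin cofactor/substrate. Compound added in 5% DMSO (v/v). NADPH consumption followed as the drop in absorbance at 340 nm over 60 s; triplicate. IC50 by non-linear regression over at least six inhibitor concentrations.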

[1] = molecular target: T2, Pteridine reductase 1 (Leishmania major) (UniProt Q01782); experiment: Binding affinity to Leishmania major recombinant N-terminal hexa-His tagged PTR1 expressed in Escherichia coli BL21(DE3) assessed as change in melting temperature at 50 uM at pH 4.7 by SYPRO orange dye based thermal shift assay
T2 sequence (whole entry): T1 sequence (Q01782 whole entry)
Outline: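 Recombinant LmPTR1 from E. coli BL21(DE3) with pET-LmPTR1, Ni-NTA purified. Protein 5 μM in 50 mM sodium acetate pH 4.7 with SYPRO Orange (excitation 492, emission 610 nm); compound 50 μM from 1 mM DMSO stock; reference wells with DMSO only. Melt 25–85 °C at 1 °C per min; Tm from Boltzmann sigmoidal fit; triplicate; ΔTm compared by Kruskal-Wallis.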

[2] = molecular target: T2, Pteridine reductase 1 (Leishmania major); experiment: Effect on thermal stability of Leishmania major recombinant N-terminal hexa-His tagged PTR1 expressed in Escherichia coli BL21(DE3) by SYPRO orange dye based thermal shift assay
Outline: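 Dose-response thermal stability run on Ni-NTA purified LmPTR1 (expressed from pET-LmPTR1 in E. coli BL21(DE3)) at 5 μM in 50 mM sodium acetate pH 4.7 with SYPRO Orange. Excitation 492 nm and emission 610 nm; ramp 25–85 °C, 1 °C per min. Tm taken from a Boltzmann sigmoidal fit against DMSO reference wells; done in triplicate.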

[3] = molecular target: T2, Pteridine reductase 1 (Leishmania major); experiment: Inhibition of Leishmania major recombinant N-terminal hexa-His tagged PTR1 catalytic activity expressed in Escherichia coli BL21(DE3) at 50 uM using biopterin as substrate measured for 60 sec in presence of NADPH by UV-visible spectrophotometric method relative to control
[4] = molecular target: T2, Pteridine reductase 1 (Leishmania major); experiment: Noncompetitive inhibition of Leishmania major recombinant N-terminal hexa-His tagged PTR1 catalytic activity expressed in Escherichia coli BL21(DE3) assessed as decrease in thermal shift stabilization at 50 uM at pH 4.7 in presence of varying levels of NADPH and constant biopterin substrate concentration by SYPRO orange dye based assay
Outline: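 Inhibition type probed by repeating the TSA screen (5 μM LmPTR1, 50 mM sodium acetate pH 4.7, SYPRO Orange, compound 50 μM) while varying NADPH at 0.0, 3.0, 6.25, 12.5 and 50 μM. Triplicate; ΔTm values compared by Kruskal-Wallis non-parametric ANOVA.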

[5] = molecular target: T2, Pteridine reductase 1 (Leishmania major); experiment: Noncompetitive inhibition of Leishmania major recombinant N-terminal hexa-His tagged PTR1 catalytic activity expressed in Escherichia coli BL21(DE3) at 25 to 45 uM at pH 4.7 in presence of saturating concentration of biopterin and varying levels of NADPH by double-reciprocal plot analysis
Outline: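 Inhibition mode measured under the 340 nm kinetic conditions (0.2 μM LmPTR1, 20 mM sodium citrate pH 4.7, 30 °C, 60 s). Biopterin held at saturating 40 μM; NADPH varied over 5.0, 7.5, 10.0, 20.0 and 40.0 μM at two fixed inhibitor concentrations. Analysed by double-reciprocal plots; means of at least three experiments.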

Row | SMILES | IC50 (Pteridine reductase 1) [µM] | ΔTm [1] [°C] | Activity [2] [µM] | inhibition [3] | inhibition [4] | inhibition [5]
1 | O=C1NC(=O)/C(=C/c2cc(Cl)ccc2O)S1 | 75.9 | > 1 | > 200 | Active | – | –
2 | O=C1NC(=O)/C(=C/c2c(F)cccc2Br)S1 | 589 | 1.7 | – | 36% | – | –
3 | O=C1NC(=O)/C(=C/c2ccc(Cl)cc2Cl)S1 | – | > 1 | – | – | – | –
4 | COc1ccc(Br)c(/C=C2\SC(=O)NC2=O)c1 | – | > 1 | – | – | – | –
5 | O=C1NC(=O)/C(=C/c2c(Cl)cccc2Cl)S1 | – | < 1 | – | – | – | –
6 | O=C1NC(=O)/C(=C/c2cc(Cl)cc(Br)c2O)S1 | 44.7 | 11 | > 200 | Active | Active | Active
7 | O=C1NC(=O)/C(=C/c2ccc(Cl)c(Cl)c2)S1 | – | 3.01 | – | – | – | –
